Screens (PubChem)
A selection: hits, their analogues and other compounds. The true share with any hit is near 9.8%.
Rad51 HR inh – Rad51 (human) homologous recombination inhibition. Q06609. hRad51 DNA strand exchange, fluorescence dequenching. inhibition, % at 10 µM. 200,000 compounds, 0.085% hits;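 active = inhibition above 40% at the single screening dose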
Target sequence (Q06609 whole entry, looked up): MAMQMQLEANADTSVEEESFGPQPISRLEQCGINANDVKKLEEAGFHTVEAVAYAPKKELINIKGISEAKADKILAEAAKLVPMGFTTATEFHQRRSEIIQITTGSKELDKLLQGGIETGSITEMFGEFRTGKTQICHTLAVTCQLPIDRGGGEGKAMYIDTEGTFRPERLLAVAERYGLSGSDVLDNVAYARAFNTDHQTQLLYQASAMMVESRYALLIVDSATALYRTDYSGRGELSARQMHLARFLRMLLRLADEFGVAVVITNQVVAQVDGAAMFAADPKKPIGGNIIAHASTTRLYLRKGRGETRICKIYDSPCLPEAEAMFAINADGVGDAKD
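System: human Rad51 nucleoprotein filaments preassembled on unlabelled ssDNA. Reagent: labelled 47-mer dsDNA for strand exchange. Schedule: 30-min compound preincubation and 15-min exchange, both room temperature. Measured by: FRET fluorescence dequenching, excitation 485 nm, emission 520 nm. Read-out: Fluorescence-based percent inhibition, control- and blank-normalised. Benchmarks: plate controls and plate blanks.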
Lmaj promast – inhibitors of Leishmania major promastigote growth | Leishmania major promastigotes, resazurin fluorescence viability | inhibition, % at 10 µM | 200,000 compounds, 9% hits | AID 1063; in the data active = inhibition above about 50%;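 also: promastigotes grown with compound for 44 hours at 28 °C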
WT yeast gro inh – growth inhibition of WT yeast, mitochondrial fusion screen | mitochondrial fusion phenotypic screen, WT strain | inhibition, % at 10 µM | 190,000 compounds, 2.1% hits | AID 1362; in the data active = inhibition above about 58%; tested in S. cerevisiae
PMI act hi M6P – PMI (human) activation, high substrate | P34949 | coupled PMI enzyme assay, resazurin fluorescence, 20 min; stronger effect = higher value; 1 = untreated enzyme, 0 = substrate-free blank | activation factor at 20 µM | 190,000 compounds, 0.34% hits;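 active = activation factor of 2 or more at 20 µM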
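Material: human phosphomannose isomerase with PGI, G6PDH, diaphorase coupling enzymes. Quantity: 15 ng/mL PMI. Medium: HEPES pH 7.4 buffer with MgCl2 and Tween-20. Reagent: Near-saturating mannose-6-phosphate, 1.0 mM. Compound: 20 µM single dose. Times: enzyme reaction with compound 20 min at room temperature. Detection: resorufin fluorescence at Ex 544/Em 590 nm.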
m-calpain inh – calpain II (pig) inhibition | purified calpain II, fluorogenic peptide substrate, 30 min | inhibition, % at 16 µM | 220,000 compounds, 0.37% hits;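 active = inhibition above about 50%, limit read from the data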
PMI act – activators of human phosphomannose isomerase. purified human PMI, coupled resazurin fluorescence, 20 min; stronger effect = higher value; 1 = vehicle control, 0 substrate-free wells. activation factor at 20 µM. 190,000 compounds, 0.005% hits. AID 1214;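 active = activation factor of 2 or more at 20 µM, relative to plate controls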
Large screens that a line does not name were inactive.

Brc1ccc(OCCOCCN2CCOCC2)cc1	Lmaj promast 90
Oc1ccc(Br)cc1-c1nc2cnccn2c1NC1CCCCC1	Lmaj promast 85
Cc1cc(Br)ccc1OCCCCN1CCCCC1	Lmaj promast 99.5
COc1ccccc1N(C)S(=O)(=O)c1ccc(C(=O)OCC(=O)N(C(C)C)C(C)C)cc1	Lmaj promast 100
CCN(CC)CCNc1cc(C)nc2c1C(=O)C(=O)C=C2N1CCCCC1	Lmaj promast 101 (no result: PMI act hi M6P, PMI act)
CN(C)CCNC(=O)c1cc2c(s1)-c1ccccc1OC2	Lmaj promast 91
CCOC(=O)c1sc2nc(CSc3ccccc3)nc(N3CCC(C(N)=O)CC3)c2c1C	WT yeast gro inh 71
COC(=O)c1ccc(/C=C(\C#N)c2nc3ccccc3s2)cc1	WT yeast gro inh 84
COC(=O)c1ccc(Oc2cc(C)nc(NCc3ccccc3)n2)cc1	none
CCOc1ccc(C(=O)N(Cc2ccc(OC)cc2)Cc2cc3cc(OC)ccc3[nH]c2=O)cc1	none
Cc1ccc(N(CCC#N)C(=O)CCl)cc1C	Lmaj promast 79
Cc1cc(S(=O)(=O)N2CCN(c3c(C)cccc3C)CC2)ccc1F	none
CC(C)(C)NC(=O)COC(=O)c1cc(S(=O)(=O)N2CCCCC2)ccc1N1CCOCC1	none
Fc1ccc(OCCCCN2CCOCC2)cc1	Lmaj promast 85
C/C(=N\Nc1ccc(Cl)cc1)c1c(O)cc(C)oc1=O	PMI act hi M6P 2.6
COc1cc(OC)cc(C(=O)Nc2ccc(S(=O)(=O)Nc3nc(C)cc(C)n3)cc2)c1	none
Cc1ccc(S(=O)(=O)Nc2ccc(Cl)cc2)cc1NC(=O)c1cc2c(s1)CCCC2	none
COc1ccc(C)cc1NC(=O)CCC(=O)Nc1ccc2nc(N3CCN(C)CC3)cc(C)c2c1	Lmaj promast 91.0 (no result: Rad51 HR inh)
O=C1CC(C(=O)NCc2ccccc2)C2(CCCC2)O1 (stereo not drawn)	WT yeast gro inh 65
CCOC(=O)c1c(C)c(/C=N/Nc2ccccc2)n(C)c1C	PMI act hi M6P 2.5
CCOC(=O)c1cnc(-n2nc(C)cc2C)nc1NC(C)c1ccccc1 (stereo not drawn)	Lmaj promast 96
COc1ccc(CCN=C(NS(=O)(=O)c2ccccc2)c2ccccc2)cc1OC	none
Cc1cc2c3c(c1)C(C)(c1ccccc1)CC(C)(C)N3C(=O)C21C(C#N)=C(N)OC2=C1C(=O)CC(C)(C)C2 (stereo not drawn)	Lmaj promast 51
COc1cc(/C=N/NC(=O)c2cccnc2)ccc1OCC(=O)Nc1ccc(C)cc1	Lmaj promast 55
Cc1c(Br)cc(C(=O)OC2CCN(C)CC2)c(C)c1C	Lmaj promast 86
Cc1oc(-c2cccc(Cl)c2)nc1CN1CCC(C(=O)NCc2ccco2)CC1	none
Cc1ccc(OCC(O)Cn2c3ccccc3c3ccccc32)cc1 (stereo not drawn)	none
COc1cc2c(cc1OC)C(C1C(=O)CCCC1=O)N(C(=O)CCl)CC2 (stereo not drawn)	none
COCCCNC(=S)N1CCN(Cc2ccc3c(c2)OCO3)CC1	none
CCOc1ccc(CC(=O)NNC(=S)NCCc2ccccc2)cc1	none
CCCCN(CCCC)C1=Nc2ccccc2N/C1=C(/C#N)C(=O)OCC	WT yeast gro inh 68
Cc1ccc2cc(CN(Cc3ccc4c(c3)OCO4)Cc3nnnn3Cc3ccco3)c(=O)[nH]c2c1	Lmaj promast 77
COc1ccccc1-c1nc(SCC(=O)NCC2CCCO2)c2c(=O)n(C)c(=O)n(C)c2n1 (stereo not drawn)	none
CS(=O)(=O)N(CCC#N)Cc1ccco1	none
CCN(CC)S(=O)(=O)c1ccc(OC)c(NC(=O)CSc2ccccc2)c1	Lmaj promast 99
O=C(NC12CC3CC(CC(C3)C1)C2)c1ccc(COc2ccc(Cl)cc2[N+](=O)[O-])o1	none
CCOC(=O)CCc1c(C)nc(SCCCn2c(=O)[nH]c3ccccc32)c(C#N)c1C	none
CCOC(=O)c1sc2ncnc(N3CCN(CC)CC3)c2c1C	none
O=S(=O)(c1ccc(-c2csc(Nc3ccc(Br)cc3)n2)cc1)N1CCCC1	none
Cc1ccc(CSc2nnc(-c3ccc(S(=O)(=O)N4CCCC4)cc3)o2)cc1	none
CC(=O)c1ccc(-n2c(=O)[nH]c(=O)c3c(N)c(C(=O)c4ccc(Cl)cc4)sc32)cc1	none (no result: Lmaj promast, WT yeast gro inh, PMI act hi M6P, PMI act)
O=C(CC(SCCO)c1ccc2c(c1)OCO2)c1ccco1 (stereo not drawn)	Lmaj promast 56
Oc1c(CN2CCc3ccccc3C2)cc(Cl)c2cccnc12	Lmaj promast 100.4
CCOC(=O)c1cnc(-n2nc(C)cc2C)nc1NNc1cc(-c2ccccc2)nc(C)n1	Lmaj promast 100
O=C(NC(=S)NCCN1CCOCC1)c1ccc(Cl)cc1	none
CN1CCN(CC(=O)N(Cc2c(C#N)c3ccccc3n2C)c2ccccc2)CC1	Lmaj promast 100.1
CC1CCCCN1C/C=C/c1ccccc1[N+](=O)[O-] (stereo not drawn)	Lmaj promast 85
Cc1ccc(C(C)(C)C)c(OCCN2CCCC2)c1	none (no result: Rad51 HR inh)
O=C(NCCCOc1cccc(CN2CCCCC2)c1)c1ccc(Cl)c(Cl)c1	Lmaj promast 66
CCCc1nc2c(C)cc(C)cc2c(N)c1CC	Lmaj promast 98
Cc1ccc(NS(=O)(=O)c2cccc(C(=O)N/N=C/c3c(C)nn(-c4ccccc4)c3N3CCCC3)c2)c(C)c1	Lmaj promast 64
CN(C)S(=O)(=O)c1ccc(NC(=O)CSc2nc3ccccc3n2-c2ccccc2)cc1	Lmaj promast 100
CSc1ccc(CN2CCN(Cc3ccccc3)C(CCO)C2)cc1 (stereo not drawn)	Lmaj promast 74
Cc1c(C(=O)OCCOc2ccc(Br)cc2)sc(=S)n1C	none
Cc1nc2ccccc2c2oc(C(=O)N3CCN(C4CCCCC4)CC3)cc12	none
CC(C)N=c1scc(-c2ccco2)n1/N=C/c1ccc(O)c(O)c1	Lmaj promast 99
Cc1cc2c(N=NC(=O)CCc3ccccc3)c(O)[nH]c2cc1Br	none
COc1ccc(CNCCC(c2ccc(F)cc2)c2ccc(OC(C)C)cc2)cc1OC (stereo not drawn)	none (no result: Lmaj promast, WT yeast gro inh, PMI act hi M6P, PMI act)
CCOc1ccc(N2C(=O)CC(Sc3nc(C)cc(C)n3)C2=O)cc1 (stereo not drawn)	none
Cc1ccc(CN(Cc2cc3cc4c(cc3[nH]c2=O)OCCO4)Cc2nnnn2Cc2ccco2)cc1	none (no result: Rad51 HR inh)
COc1ccc(/C=N/Nc2ccccc2)cc1Cn1nc(C)c([N+](=O)[O-])c1C	Lmaj promast 77
Cc1nnc(NC(=O)C2CCN(S(=O)(=O)c3ccc(Cl)cc3)CC2)s1	none
Cc1cc(NC(=O)CSc2nncn2-c2ccccc2)no1	none
Cc1ccc(NC(=S)N2CCC(N(C)CC3CCCO3)CC2)cc1 (stereo not drawn)	Lmaj promast 76
CCOC(=O)Cn1nnnc1C(CC)N(Cc1cccs1)Cc1cc2ccc(OC)cc2[nH]c1=O (stereo not drawn)	Lmaj promast 98.8
Cc1ccc(C2=NOC(=O)/C2=C\C=C\c2ccccc2)cc1	Lmaj promast 100.5
